From ChEMBL document CHEMBL1122273, “5-sulfamoylorthanilic acids, a sulfonamide series with salidiuretic activity” (J Med Chem, 1983) come the findings set out here.

Active and inactive are the calls of the source. No cut-off for these calls is given here.

The species named for experiment [1] is Rattus norvegicus. As to the kind of experiment: Saluretic activity in the rat measured as concentration of chloride in urine. The experiment is classed as functional. The essentials:
(§1)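 Rats deprived of food 24 h, water ad libitum, dosed 50 mg/kg by stomach tube as suspension in 2% starch, no extra water load. Groups of three in diuresis funnels; urine over first 5 h collected. Na⁺ and K⁺ by flame photometry, Cl⁻ argentometrically; expressed as mequiv/kg.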

Experiment [2] concerns Canis familiaris. The experiment can be described thus: Saluretic activity in the dog measured as concentration of Cl - in urinary excretion (2 animals/dose) at (dose mg/Kg, po). The experiment is classed as functional, Canis lupus familiaris, Urine. The essentials: (§2)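 Male beagles trained to the procedures, food withdrawn 24 h before, tap water ad libitum. Bladder emptied by catheter, then 20 mL/kg tap water by stomach tube, plus 4 mL/kg orally at each hourly catheterization up to 8 h. The first 2 h of urine served as control. Compound given orally after the second catheterization. Urine from 1–6 h post-dose pooled; Na⁺ and K⁺ by flame photometry, Cl⁻ argentometrically, in mequiv/kg.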

Experiment [3] can be described thus: (§3) It is the ratio, measured as saluretic activity in the dog as concentration of Na+ in urinary excretion (dose 1.56 mg/Kg, po) to that of K. The experiment is classed as functional, Urine. The essentials:
(§4)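 Trained male beagles, fasted 24 h with tap water ad libitum. Bladder emptied by catheter, then 20 mL/kg tap water by stomach tube, with 4 mL/kg water at each hourly catheterization up to 8 h. The first 2 h of urine served as control. Oral dosing came after the second catheterization, and 1–6 h urine was pooled. Na⁺ and K⁺ were measured by flame photometry, Cl⁻ argentometrically, in mequiv/kg.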

Experiment [4] is filed under the species Rattus norvegicus. The experiment can be described thus: Saluretic activity in the rat measured as concentration of K+ in urine. The experiment is classed as functional. The method in brief:
as §1

For experiment [5], the species on record is Rattus norvegicus. The experiment can be described thus: Diuretic activity in the rats, determined by a modified Lipschitz test. The experiment is classed as functional, Urine. The essentials: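 Modified Lipschitz test: rats deprived of water 24 h, grouped in threes of similar weight in diuresis funnels. Oral dose of 50 mg/kg, suspended in 2% starch solution, by stomach tube.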

Experiment [6] in a line: It is the ratio, measured as saluretic activity in the dog as concentration of Cl- in urinary excretion (dose 1.56 mg/Kg, po) to that of (Na+)+(K+). It counts as functional, Urine. The method in brief: as §4
The subject of experiment [7] is Canis familiaris. The experiment can be described thus: Diuretic activity in the dog (2 animals/dose) at (dose 1.56 mg/Kg), when administered perorally. It counts as functional, Canis lupus familiaris, Urine. The essentials:
as §4

In experiment [8] the test system is Canis familiaris. The experiment can be described thus: Saluretic activity in the dog measured as concentration of Na+ in urinary excretion (2 animals/dose) at (dose 1.56 mg/Kg, po). The experiment is classed as functional, Canis lupus familiaris, Urine. The method in brief:
(§5)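 Male beagles trained to rest on a table and to accept stomach tube and catheter. Food withdrawn 24 h before, tap water ad libitum. Bladder emptied by catheter, then 20 mL/kg tap water by stomach tube. Catheterized hourly up to 8 h with 4 mL/kg water orally each time; first 2 h urine served as control. Oral dosing after second catheterization. Pooled 1–6 h urine; Na⁺/K⁺ by flame photometry, Cl⁻ argentometrically.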

Experiment [9] has as its system Canis familiaris. As to the kind of experiment: Saluretic activity in the dog measured as concentration of K+ in urinary excretion (2 animals/dose) at (dose 1.56 mg/Kg, po). The experiment is classed as functional, Canis lupus familiaris, Urine. The essentials:
as §5

The species named for experiment [10] is Rattus norvegicus. The experiment can be described thus: Saluretic activity in the rat measured as concentration of Na+ in urine. It counts as functional. The method in brief: as §1
Experiment [11] relates to Canis familiaris. As to the kind of experiment: Salidiuretic activity on the basis of the 1.56 mg/Kg po dog assay; compound was highly active. The settings on record: Canis lupus familiaris; Urine. The experiment is classed as functional, organism-based.
Experiment [12] can be described thus: It is the ratio, measured as saluretic activity in the dog as concentration of Cl- in urinary excretion (dose 0.4 mg/Kg, po) to that of (Na++K+). The experiment is classed as functional, Urine. The essentials: as §4
Experiment [13] has as its system Canis familiaris. As to the kind of experiment: Saluretic activity in the dog measured as concentration of K+ in urinary excretion (2 animals/dose) at (dose 6.25 mg/Kg, po). It counts as functional, Canis lupus familiaris, Urine. The essentials:
as §5

The subject of experiment [14] is Canis familiaris. As to the kind of experiment: Saluretic activity in the dog measured as concentration of Cl - in urinary excretion (2 animals/dose) at (dose 0.4 mg/Kg, po). The experiment is classed as functional, Canis lupus familiaris, Urine. The method in brief:
as §2

Experiment [15] relates to Canis familiaris. The experiment can be described thus: Saluretic activity in the dog measured as concentration of Na+ in urinary excretion (2 animals/dose) at (dose 6.25 mg/Kg, po). The experiment is classed as functional, Canis lupus familiaris, Urine. The method in brief: as §5
Experiment [16] deals with Canis familiaris. The experiment can be described thus: Saluretic activity in the dog measured as concentration of K+ in urinary excretion (2 animals/dose) at (dose 0.1 mg/Kg, po). It counts as functional, Canis lupus familiaris, Urine. The essentials: as §2
Experiment [17] can be described thus: It is the ratio, measured as saluretic activity in the dog as concentration of Cl- in urinary excretion (dose 1.56 mg/Kg, po) to that of (Na++K+). It counts as functional, Urine. The method in brief:
as §4

Experiment [18] is described as follows: It is the ratio, measured as saluretic activity in the dog as concentration of Cl- in urinary excretion (dose 6.25 mg/Kg, po) to that of (Na++K+). It counts as functional, Urine. The essentials: as §4
Experiment [19] deals with Canis familiaris. The experiment can be described thus: Saluretic activity in the dog measured as concentration of K+ in urinary excretion (2 animals/dose) at (dose 0.4 mg/Kg, po). The experiment is classed as functional, Canis lupus familiaris, Urine. The essentials: as §2
A short description of experiment [20]: It is the ratio, measured as saluretic activity in the dog as concentration of Na+ in urinary excretion (dose 0.4 mg/Kg, po) to that of K. It counts as functional, Urine. The method in brief: as §4
Experiment [21] has as its system Canis familiaris. The experiment can be described thus: Saluretic activity in the dog measured as concentration of Cl - in urinary excretion (2 animals/dose) at (dose 1.56 mg/Kg, po). It counts as functional, Canis lupus familiaris, Urine. The method in brief: as §2
Experiment [22] has as its system Canis familiaris. As to the kind of experiment: Saluretic activity in the dog measured as concentration of Na+ in urinary excretion (2 animals/dose) at (dose 0.1 mg/Kg, po). The experiment is classed as functional, Canis lupus familiaris, Urine. The method in brief: as §5
The nature of experiment [23]: It is the ratio, measured as saluretic activity in the dog as concentration of Na+ in urinary excretion (dose 0.1 mg/Kg, po) to that of K. It counts as functional, Urine. The essentials:
as §4

In experiment [24] the test system is Canis familiaris. The experiment can be described thus: Saluretic activity in the dog measured as concentration of Cl - in urinary excretion (2 animals/dose) at (dose 0.1 mg/Kg, po). The experiment is classed as functional, Canis lupus familiaris, Urine. The essentials: as §2
In experiment [25] the test system is Canis familiaris. The experiment can be described thus: Saluretic activity in the dog measured as concentration of Na+ in urinary excretion (2 animals/dose) at (dose 0.4 mg/Kg, po). It counts as functional, Canis lupus familiaris, Urine. The essentials: as §5
Experiment [26] deals with Canis familiaris. The experiment can be described thus: Diuretic activity in the dog (2 animals/dose) at (dose 0.1 mg/Kg), when administered perorally. The experiment is classed as functional, Canis lupus familiaris, Urine. The essentials: as §4
Experiment [27] has as its system Rattus norvegicus. The experiment can be described thus: Salidiuretic activity on the basis of the 50 mg/kg po rat assay; compound was highly active. The experiment is classed as functional, organism-based. On the set-up: dose 50 mg/kg. The conditions noted are these: Urine.
Experiment [28] has as its system Canis familiaris. The experiment can be described thus: Diuretic activity in the dog (2 animals/dose) at (dose 0.4 mg/Kg), when administered perorally. It counts as functional, Canis lupus familiaris, Urine. The method in brief:
as §4

The subject of experiment [29] is Canis familiaris. The experiment can be described thus: Saluretic activity in the dog measured as concentration of Cl - in urinary excretion (2 animals/dose) at (dose 6.25 mg/Kg, po). It counts as functional, Canis lupus familiaris, Urine. The essentials: as §2
Experiment [30] concerns Canis familiaris. The description is as §3. It counts as functional, Canis lupus familiaris, Urine. The method in brief:
as §4

Experiment [31] has as its system Canis familiaris. As to the kind of experiment: Diuretic activity in the dog (2 animals/dose) at (dose 6.25 mg/Kg), when administered perorally. It counts as functional, Canis lupus familiaris, Urine. The method in brief: as §4
Experiment [32] can be described thus: It is the ratio, measured as saluretic activity in the dog as concentration of Cl- in urinary excretion (dose 0.1 mg/Kg, po) to that of (Na++K+). The experiment is classed as functional, Urine. The essentials:
as §4

The nature of experiment [33]: It is the ratio, measured as saluretic activity in the dog as concentration of Na+ in urinary excretion (dose 6.25 mg/Kg, po) to that of K. It counts as functional, Urine. The method in brief: as §4

With `NS(=O)(=O)c1cc(S(=O)(=O)[O-])c(NCc2ccco2)cc1[S+]([O-])c1ccccc1.[K+]` (stereo not given), the Saluretic activity in the experiment filed under Rattus norvegicus [1] came out at 1.7 m equiv 5hr-1 kg-1; in the experiment filed under Rattus norvegicus [4], 1.5 m equiv 5hr-1 kg-1; in the experiment on Canis familiaris [8], 0.59 m equiv 6hr-1 kg-1; in the experiment listed under Rattus norvegicus [10], 0.8 m equiv 5hr-1 kg-1. For the same molecule, the Saldiuretic activity was found to be 1.27 m equiv 6hr-1 kg-1 in the experiment on Canis familiaris [2] and 0.33 m equiv 6hr-1 kg-1 in the experiment on Canis familiaris [9]. Further, the Ratio is on record as 1.8 in [3] and 1.3 in experiment [6]. The Diuretic activity in the experiment listed under Rattus norvegicus [5] stood at 0.8 mL/kg; in the experiment on Canis familiaris [7], 48.4 ml kg-1 6hr-1.
Turning to `NS(=O)(=O)c1cc(S(=O)(=O)[O-])c(NCc2ccco2)cc1S(=O)(=O)C1CCCCC1.[Na+]`, the Saldiuretic activity entry in the experiment with Canis familiaris [11] and in the experiment on Rattus norvegicus [27] was “Active” each time. The Ratio in experiment [12] stood at 1; in experiment [17], 0.95; in [18] it was 1; in [20], 4.5; in experiment [23], 3.7; with Canis familiaris [30] it was 4.7. Further, the figures for the Ratio in experiment [32] and in experiment [33] were 1 and 4.7, respectively. Moreover, the Saluretic activity in the experiment filed under Rattus norvegicus [1] is reported as 9.1 m equiv 5hr-1 kg-1; in the experiment on Canis familiaris [15] it was 5.5 m equiv 6hr-1 kg-1; in the experiment listed under Rattus norvegicus [4], 2.3 m equiv 5hr-1 kg-1; in the experiment on Canis familiaris [19] it was 0.82 m equiv 6hr-1 kg-1; with Canis familiaris [22] it was 1.95 m equiv 6hr-1 kg-1; in the experiment with Canis familiaris [8] it was 5.38 m equiv 6hr-1 kg-1. Further, the results for the Saluretic activity in the experiment on Canis familiaris [25] and in the experiment listed under Rattus norvegicus [10] were 3.71 m equiv 6hr-1 kg-1 and 8.2 m equiv 5hr-1 kg-1, respectively. For the same molecule, the Saldiuretic activity with Canis familiaris [13] came to 1.16 m equiv 6hr-1 kg-1; with Canis familiaris [14] it was 4.43 m equiv 6hr-1 kg-1; in the experiment on Canis familiaris [16], 0.53 m equiv 6hr-1 kg-1; with Canis familiaris [21], 6.15 m equiv 6hr-1 kg-1; in the experiment with Canis familiaris [24], 2.49 m equiv 6hr-1 kg-1; in the experiment on Canis familiaris [9] it was 1.14 m equiv 6hr-1 kg-1. Also, in the experiment with Canis familiaris [29], the Saldiuretic activity is on record as 6.83 m equiv 6hr-1 kg-1. The Diuretic activity in the experiment filed under Rattus norvegicus [5] came out at 2.8 mL/kg; in the experiment on Canis familiaris [7] it was 66.7 ml kg-1 6hr-1; in the experiment with Canis familiaris [26], 44.7 ml kg-1 6hr-1; in the experiment on Canis familiaris [28] it was 59 ml kg-1 6hr-1; with Canis familiaris [31], 73.5 ml kg-1 6hr-1.
